# Test results reported in ChEMBL document CHEMBL3853270, “Influence of Birch Bark Triterpenes on Keratinocytes and Fibroblasts from Diabetic and Nondiabetic Donors” (2016).
# Calls of active or inactive are those of the source. No cut-off for these calls is given here.
# Experiments:
# Format in all cases: functional
# [1] = system: Keratinocyte; assay: Effect on growth factor related gene expression in non-diabetic young human primary keratinocytes assessed as PDGFB mRNA levels at 1.96 uM after 6 hrs by qPCR analysis
# Summary of the method: (§1)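 Primary human keratinocytes (nondiabetic young or adult, diabetic adult donors) were exposed to compound for 6 h, with 0.1% DMSO as solvent control. Total RNA came from 400 000 cells per sample and was assayed on a Fluidigm Biomark high-throughput qPCR chip. Results are fold change vs solvent control, from 2−4 independent experiments on two donors per group, with SD. Groups were compared by one-way ANOVA with Bonferroni post-test.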
# [2] = system: Keratinocyte; assay: Effect on AQP3 mRNA expression levels in non-diabetic young human primary keratinocytes at 1.96 uM after 6 hrs by qPCR analysis
# Summary of the method: (§2)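 Primary keratinocytes from nondiabetic young and adult and diabetic adult donors; 400 000 cells per sample, 6 h exposure at 1.96 or 9.81 μM. RNA extracted and read on a high-throughput qPCR chip. Results are fold change versus 0.1% DMSO solvent control from 5−7 independent experiments over two donors per group, SD, one-way ANOVA with Bonferroni post-test.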
# [3] = system: Keratinocyte; assay: Effect on growth factor related gene expression in non-diabetic adult human primary keratinocytes assessed as PDGFB mRNA levels at 1.96 uM after 6 hrs by qPCR analysis; summary of the method: as §1
# [4] = system: Keratinocyte; assay: Effect on transcription factor related gene expression in non-diabetic adult human primary keratinocytes assessed as JUN mRNA levels at 1.96 uM after 6 hrs by qPCR analysis
# [5] = system: Keratinocyte; assay: Effect on AQP3 mRNA expression levels in non-diabetic adult human primary keratinocytes at 1.96 uM after 6 hrs by qPCR analysis; summary of the method: as §2
# [6] = system: Keratinocyte; assay: Effect on cellular connection related gene expression in diabetic adult human primary keratinocytes assessed as GJB2 mRNA levels at 1.96 uM after 6 hrs by qPCR analysis
# [7] = system: Keratinocyte; assay: Effect on antioxidant related gene expression in diabetic adult human primary keratinocytes assessed as SOD2 mRNA levels at 1.96 uM after 6 hrs by qPCR analysis
# [8] = system: Keratinocyte; assay: Effect on growth factor related gene expression in diabetic adult human primary keratinocytes assessed as PDGFB mRNA levels at 1.96 uM after 6 hrs by qPCR analysis; summary of the method: as §1
# [9] = system: Keratinocyte; assay: Effect on pro-inflammatory related gene expression in non-diabetic young human primary keratinocytes assessed as PTGS2 mRNA levels at 9.81 uM after 6 hrs by qPCR analysis
# [10] = system: Keratinocyte; assay: Effect on pro-inflammatory related gene expression in non-diabetic young human primary keratinocytes assessed as IL6 mRNA levels at 9.81 uM after 6 hrs by qPCR analysis
# [11] = system: Keratinocyte; assay: Effect on antioxidant related gene expression in non-diabetic young human primary keratinocytes assessed as SOD2 mRNA levels at 9.81 uM after 6 hrs by qPCR analysis
# [12] = system: Keratinocyte; assay: Effect on transcription factor related gene expression in non-diabetic young human primary keratinocytes assessed as JUN mRNA levels at 9.81 uM after 6 hrs by qPCR analysis
# [13] = system: Keratinocyte; assay: Effect on AQP3 mRNA expression levels in non-diabetic young human primary keratinocytes at 9.81 uM after 6 hrs by qPCR analysis; summary of the method: as §2
# [14] = system: Keratinocyte; assay: Effect on growth factor related gene expression in non-diabetic adult human primary keratinocytes assessed as GDF15 mRNA levels at 9.81 uM after 6 hrs by qPCR analysis; summary of the method: as §1
# [15] = system: Keratinocyte; assay: Effect on cellular connection related gene expression in diabetic adult human primary keratinocytes assessed as CLDN4 mRNA levels at 9.81 uM after 6 hrs by qPCR analysis
# [16] = system: Keratinocyte; assay: Effect on pro-inflammatory related gene expression in diabetic adult human primary keratinocytes assessed as IL1B mRNA levels at 9.81 uM after 6 hrs by qPCR analysis
# [17] = system: Fibroblast; assay: Effect on pro-inflammatory related gene expression in non-diabetic young human primary fibroblasts assessed as IL1B mRNA levels at 1.96 uM after 6 hrs by qPCR analysis
# [18] = system: Fibroblast; assay: Effect on growth factor related gene expression in non-diabetic young human primary fibroblasts assessed as GDF15 mRNA levels at 1.96 uM after 6 hrs by qPCR analysis
# Summary of the method: (§3)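 Primary human dermal fibroblasts (young or adult nondiabetic, adult diabetic donor) were treated for 6 h against a 0.1% DMSO solvent control. RNA from 320 000 cells per sample was measured by Fluidigm Biomark high-throughput qPCR. Values are fold change relative to solvent control, from four independent experiments, with SD. One-way ANOVA with Bonferroni post-test was applied.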
# [19] = system: Fibroblast; assay: Effect on chemokines related gene expression in diabetic adult human primary fibroblasts assessed as WDR26 mRNA levels at 9.81 uM after 6 hrs by qPCR analysis
# [20] = system: Fibroblast; assay: Effect on antioxidant related gene expression in diabetic adult human primary fibroblasts assessed as SOD2 mRNA levels at 1.96 uM after 6 hrs by qPCR analysis
# [21] = system: Fibroblast; assay: Effect on pro-inflammatory related gene expression in non-diabetic young human primary fibroblasts assessed as PTGS2 mRNA levels at 9.81 uM after 6 hrs by qPCR analysis
# [22] = system: Fibroblast; assay: Effect on antiinflammatory related gene expression in non-diabetic young human primary fibroblasts assessed as NFKBIA mRNA levels at 9.81 uM after 6 hrs by qPCR analysis
# Summary of the method: (§4)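 Primary dermal fibroblasts from one nondiabetic young, one nondiabetic adult and one diabetic adult donor; 320 000 cells per sample, 6 h at 1.96 or 9.81 μM. RNA measured on a high-throughput qPCR chip. Fold change versus 0.1% DMSO control, four independent experiments, SD, one-way ANOVA with Bonferroni post-test.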
# [23] = system: Fibroblast; assay: Effect on pro-inflammatory related gene expression in diabetic adult human primary fibroblasts assessed as IL6 mRNA levels at 9.81 uM after 6 hrs by qPCR analysis; summary of the method: as §3
# [24] = system: Fibroblast; assay: Effect on MMP1 mRNA expression levels in diabetic adult human primary fibroblasts at 9.81 uM after 6 hrs by qPCR analysis; summary of the method: as §4
# [25] = system: Fibroblast; assay: Effect on antioxidant related gene expression in diabetic adult human primary fibroblasts assessed as NFE2L2 mRNA levels at 9.81 uM after 6 hrs by qPCR analysis
# [26] = system: Fibroblast; assay: Effect on growth factors related gene expression in diabetic adult human primary fibroblasts assessed as FGF2 mRNA levels at 1.96 uM after 6 hrs by qPCR analysis; summary of the method: as §3
# [27] = Effect on wound healing activity in non-diabetic adult human primary keratinocytes assessed as upregulation of TNFalpha protein levels at 1.96 uM after 24 hrs by bead-based suspension array analysis; conditions: Keratinocyte
# [28] = system: Keratinocyte; assay: Effect on wound healing activity in diabetic adult human primary keratinocytes assessed as increase in soluble gp130 part of IL6 receptor protein levels at 1.96 uM after 24 hrs by bead-based suspension array analysis
# [29] = system: Fibroblast; assay: Effect on actin cytoskeleton in human non-diabetic primary fibroblasts assessed as formation of thin elongated cellular body at 10 nM after 2 hrs by rhodamine phalloidin-staining based fluorescence microscopic analysis
# Summary of the method: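 Subconfluent cells on glass coverslips, collagen type I coated for fibroblasts; keratinocytes starved 2 days before stimulation. Exposure 2 h, then rhodamine-phalloidin staining (1:25 in PBS) and fluorescence microscopy. Controls were DMSO as solvent and PDGF (fibroblasts) or CNF1 (keratinocytes). Where used, p38-MAPK inhibitor LN 950 (100 nM) was added 30 min beforehand.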
smiles,measurement,setting,value
C=C(C)[C@@H]1CC[C@]2(CO)CC[C@]3(C)[C@H](CC[C@@H]4[C@@]5(C)CC[C@H](O)C(C)(C)[C@@H]5CC[C@]43C)[C@@H]12 [BETULIN],fold change (FC),[1],1.2
same,fold change (FC),[2],0.9
same,fold change (FC),[3],0.8
same,fold change (FC),[4],1.3
same,fold change (FC),[5],0.8
same,fold change (FC),[6],0.9
same,fold change (FC),[7],1.1
same,fold change (FC),[8],1
same,fold change (FC),[9],1.5
same,fold change (FC),[10],6
same,fold change (FC),[11],1.4
same,fold change (FC),[12],1.8
same,fold change (FC),[13],1.1
same,fold change (FC),[14],1
same,fold change (FC),[15],2.1
same,fold change (FC),[16],1
same,fold change (FC),[17],3.3
same,fold change (FC),[18],3.7
same,fold change (FC),[19],1.2
same,fold change (FC),[20],2.2
same,fold change (FC),[21],14.7
same,fold change (FC),[22],3.2
same,fold change (FC),[23],5.3
same,fold change (FC),[24],0.6
same,fold change (FC),[25],1.5
same,fold change (FC),[26],2
same,Activity,[27],Active
same,Activity,[28],Active
same,Activity,[29],Active
